The test system of series [1] is PANC-1. As to the kind of experiment: Antitumor activity against human PANC1 cells xenografted in nude mouse assessed as inhibition of tumor weight at 10 mg/kg administered every 2 days for 21 days relative to vehicle-treated control. The class given is functional. (In general: In xenograft studies the graft and the host belong to different species.)
A further series has as its system BXPC-3. As to the kind of experiment: Antiproliferative activity against human BxPC3 cells after 48 hrs by MTT assay. The class given is functional, cell-based. The settings on record: BXPC-3, 48 h. The procedure, abridged: (§1)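 Cells were seeded at 5×10^5 cells/mL overnight and exposed to graded compound concentrations for 48 h. MTT (5 mg/mL stock) was added for 4 h at 37 °C, and formazan was dissolved in DMSO. Absorbance was read at 570 nm. IC₅₀ was fitted from the curves; values are mean ± SD, n = 3.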
(In general: Formazan colour is commonly taken as a measure of viable cells.)

The test system of series [2] is PANC-1. As to the kind of experiment: Antiproliferative activity against human PANC1 cells after 48 hrs by MTT assay. It counts as functional, cell-based. Conditions: PANC-1, 48 h. The procedure, abridged:
as §1

The test system of another series is MDA-MB-231. As to the kind of experiment: Antiproliferative activity against human MDA-MB-231 cells after 48 hrs by MTT assay. The class given is functional, cell-based. Conditions: MDA-MB-231, 48 h. The method, boiled down: as §1
The test system of series [3] is HCT-116. As to the kind of experiment: Antiproliferative activity against human HCT116 cells after 48 hrs by MTT assay. It counts as functional, cell-based. The settings on record: HCT-116, 48 h. The procedure, abridged: as §1
Series [4] concerns HCT-116. As to the kind of experiment: Antiproliferative activity against p53-deficient human HCT116 cells after 48 hrs by MTT assay. The class given is functional, cell-based. The settings on record: HCT-116, 48 h. The procedure, abridged: as §1
Another series has as its system A549. Kind of series: Antiproliferative activity against human A549 cells after 48 hrs by MTT assay. The class given is functional, cell-based. Conditions: A549, 48 h. The method, boiled down:
as §1

The test system of the next series is MCF7. Kind of series: Antiproliferative activity against human MCF7 cells after 48 hrs by MTT assay. The class given is functional, cell-based. Conditions: MCF7, 48 h. The method, boiled down:
as §1

Series [5] can be described thus: Intrinsic aqueous solubility of the compound. Conditions: read-out: Intrinsic_solubility. It counts as physicochemical. The procedure, abridged:
(§2)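 Intrinsic aqueous solubility and log D at pH 7.4 were measured on a pION Gemini Profiler.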

Series [6] can be described thus: Distribution co-efficient, log D of the compound at pH 7.4. The class given is physicochemical. Conditions: buffer. The procedure, abridged:
as §2

The nature of series [7]: Effective permeability of the compound at pH 7.4 by PAMPA. The class given is ADME. Conditions: read-out: Peff. The procedure, abridged: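 Effective permeability was measured by double-sink PAMPA on a pION PAMPA Explorer.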

Converted amounts (≈) assume the structure as drawn.

Turning to `COc1cccc2c1C(=O)c1c(O)c3c(c(O)c1C2=O)C[C@@](O)(C(=O)CO)C[C@@H]3O[C@H]1C[C@H](N)[C@H](O)[C@H](C)O1` [DOXORUBICIN], the inhibition in vivo (commonly the change of the read-out against control, counted positive when it falls) at 10 mg/kg in the series with PANC-1 [1] came out at 71.9%. Also, the IC50 (commonly the concentration at which inhibition is half-maximal) with BXPC-3 was found to be 0.56 µM; in the series with PANC-1 [2], 0.41 µM; with MDA-MB-231 it was 0.49 µM.
In the case of `Cc1c(C(=O)NCCN2CCCC2)oc2ccc(N(Cc3ccc(Br)cc3)S(=O)(=O)c3ccc(Br)cc3)cc12`, the IC50 came to 2.67 µM with HCT-116 [3]; 2.36 µM in the series on BXPC-3; 2.29 µM in the series with HCT-116 [4]; 5.29 µM in the series with A549; 5.44 µM in the series on MCF7; 2.78 µM with PANC-1 [2]. The compound further returned an IC50 in the series with MDA-MB-231 of 8.17 µM.
With `Cc1c(C(=O)NCCS(C)(=O)=O)oc2ccc(N(Cc3ccc(Br)cc3)S(=O)(=O)c3ccc(Br)cc3)cc12`, the IC50 with HCT-116 [3], in the series with BXPC-3, in the series with HCT-116 [4], in the series on A549, with MCF7 and in the series with PANC-1 [2] was above 40 µM in each case. In addition, the half-maximal inhibitory concentration (IC50) with MDA-MB-231 is above 40 µM.
As for `CC(=O)NCCNC(=O)c1oc2ccc(N(Cc3ccc(Br)cc3)S(=O)(=O)c3ccc(Br)cc3)cc2c1C`, the IC50 was 12.2 µM with HCT-116 [3]; above 40 µM in the series on BXPC-3; 20.4 µM in the series on HCT-116 [4]; above 40 µM in the series with A549; 21.3 µM in the series on MCF7; 34.8 µM with PANC-1 [2]. The IC50 in the series with MDA-MB-231 is above 40 µM.
Take `Cc1c(C(=O)N2CCNC(=O)C2)oc2ccc(N(Cc3ccc(Br)cc3)S(=O)(=O)c3ccc(Br)cc3)cc12`: the IC50 was 7.88 µM in the series on HCT-116 [3]; above 40 µM with BXPC-3; 21.9 µM in the series on HCT-116 [4]; above 40 µM with A549; above 40 µM in the series with MCF7; above 40 µM in the series on PANC-1 [2]. In the series with MDA-MB-231, this compound had an IC50 above 40 µM.
As for `CCN(CC)CCNC(=O)c1oc2ccc(N(Cc3ccc(Br)cc3)S(=O)(=O)c3ccc(Br)cc3)cc2c1C`, the 50% inhibitory concentration (IC50) is 2.39 µM in the series with HCT-116 [3]; 1.08 µM in the series on BXPC-3; 1.66 µM in the series on HCT-116 [4]; 2.98 µM in the series with A549; 2.84 µM with MCF7; 1.52 µM in the series with PANC-1 [2]. In the series on MDA-MB-231, half-maximal inhibition (IC50) was put at 3.73 µM. Moreover, the solubility in series [5] was 21 µg/mL (≈ 31 µM). Also, the logD – broadly, lipophilicity at a set pH, counting ionised and neutral species – in [6] was determined as 2.53. Besides, the Papp in [7] came to 2.54 ×10⁻⁶ cm/s.
Regarding `Cc1c(C(=O)N2CCCC(C)C2)oc2ccc(N(Cc3ccc(Br)cc3)S(=O)(=O)c3ccc(Br)cc3)cc12` (stereo not drawn), the IC50 in the series with HCT-116 [3] was found to be 23.1 µM; in the series with BXPC-3, 16.6 µM; with HCT-116 [4], 28.3 µM; in the series with A549 it was 33.7 µM; with MCF7 it was 32.8 µM; in the series on PANC-1 [2], 26.2 µM. In the series with MDA-MB-231, this compound gave an IC50 of 19.4 µM.
For `Cc1c(C(=O)NCCc2ccccn2)oc2ccc(N(Cc3ccc(Br)cc3)S(=O)(=O)c3ccc(Br)cc3)cc12`, the IC50 with HCT-116 [3], with BXPC-3, in the series on HCT-116 [4], with A549, in the series on MCF7 and in the series with PANC-1 [2] was above 40 µM in each case. In addition, the half-inhibitory concentration (IC50) in the series on MDA-MB-231 was above 40 µM.
With `Cc1c(C(=O)NCCN(C)C)oc2ccc(N(Cc3ccc(Br)cc3)S(=O)(=O)c3ccc(Br)cc3)cc12`, the IC50 in the series with HCT-116 [3] was found to be 3.64 µM; with BXPC-3, 4.79 µM; with HCT-116 [4], 1.2 µM; in the series on A549, 5.4 µM; with MCF7 it was 3.66 µM; in the series on PANC-1 [2] it was 5.94 µM. The compound also yielded an IC50 in the series on MDA-MB-231 of 8.24 µM.

The record behind these values is ChEMBL document CHEMBL4130343, “Design, synthesis, and evaluation of benzofuran derivatives as novel anti-pancreatic carcinoma agents via interfering the hypoxia environment by targeting HIF-1α pathway” (Eur J Med Chem, 2017).
